Hits are enriched below; roughly 2.4% of the tested compounds scored in any of these assays.
Rad51 HR inh: Rad51 (human) homologous recombination inhibition | inhibition, % at 10 µM | hRad51 DNA strand exchange, fluorescence dequenching | actives 0.085% (n = 200,000) | AID 1385;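 active = inhibition above 40% at the single screening dose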
Target sequence (Q06609 whole entry, looked up): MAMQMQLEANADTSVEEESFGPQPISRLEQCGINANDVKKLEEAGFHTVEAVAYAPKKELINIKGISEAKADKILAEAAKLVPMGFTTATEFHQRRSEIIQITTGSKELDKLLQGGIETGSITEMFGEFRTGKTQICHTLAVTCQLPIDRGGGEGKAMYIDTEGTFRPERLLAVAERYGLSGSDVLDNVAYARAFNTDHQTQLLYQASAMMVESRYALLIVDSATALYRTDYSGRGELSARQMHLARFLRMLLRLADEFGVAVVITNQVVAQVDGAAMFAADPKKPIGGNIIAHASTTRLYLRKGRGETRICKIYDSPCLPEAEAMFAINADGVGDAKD
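material = hRad51 filaments on single-stranded DNA | reagent = Donor/quencher-labelled 47-bp dsDNA substrate | compound = 10 µM final, single point | schedule = strand-exchange reaction 15 min at room temperature | measured by = fluorescein emission 520 nm, excitation 485 nm | read-out basis = % inhibition versus plate control and blank means | benchmarks = plate controls and plate blanks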
Measles CPE: protection of cells from measles virus. Measles virus-infected cells, CPE protection, absorbance. protection (pct of control), % at 4 µM. actives 1.5% (n = 140,000). AID 841; in the data active = protection mostly above about 24%, no sharp cut-off; inactive = mostly below about 26%
Arbovirus inh: blocks arbovirus infection. arbovirus infection cell-based antiviral screen. inhibition, % at 10 µM. actives 0.37% (n = 200,000). AID 1251; in the data active = inhibition above about 30%
Efa HMGR inh: inhibitors of class II HMG-CoA reductase from Enterococcus faecalis; inhibition, % at 10 µM; purified E. faecalis HMGR, NADPH absorbance 340 nm kinetic; actives 0.41% (n = 190,000);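 active = inhibition above a set limit, the median over all tested compounds plus 3 SD, cut at about 9.5% in these data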;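 note: enzyme runs in reverse so mevalonate oxidation gives rising NADPH absorbance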
Yeast lifespan up: extends the lifespan of yeast. S. cerevisiae growth with nicotinamide, OD615; deaD strain in restrictive glucose medium. inhibition of the nicotinamide effect, % at 10 µM. actives 0.68% (n = 130,000);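 active = inhibition above a set limit, placed 3 SD over the median of all compounds, cut at about 26% in these data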
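Assay system: engineered S. cerevisiae DeaD replicative-lifespan strain, galactose-grown log-phase cells; medium: restrictive CSMM-D dextrose medium; also added: nicotinamide, 1.5 mM, co-present with compound; schedule: 48 h compound exposure at 30 °C, humidified; detection: absorbance at 615 nm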
BB579 growth dn: chemicals that inhibit yeast BB579 growth in restrictive medium (lifespan-shortening candidates). S. cerevisiae BB579 growth, OD615, 48 h. inhibition, % at 10 µM. actives 0.51% (n = 140,000);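 active = inhibition above a set limit, 3 SD over the mean compound inhibition, cut at about 44% in these data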
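test system = yeast BB579 (DeaD) | buffer or medium = restrictive CSMM-D medium | doses = single compound dose of 10 µM, 0.25% DMSO final | times = 4 h preincubation and 48 h exposure at 30 °C | technique = culture absorbance at 615 nm | benchmarks = amphotericin B 10 µg/mL, positive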
Large screens that a line does not name were inactive.

CC(C)OC(=O)NC(C)(C)COC(=O)Nc1cccc(Cl)c1	Efa HMGR inh 16 (no result: Yeast lifespan up)
Cc1cccc(C(=O)NC(=S)Nc2ccc(S(=O)(=O)N3CCN(C)CC3)cc2)c1	none
O=C1NC(c2ccccc2)=NC1(NS(=O)(=O)c1ccc(Cl)cc1)C(F)(F)F (configuration not stated)	none (no result: Rad51 HR inh)
CCOc1ccc(S(=O)(=O)NCCC(=O)OCN2C(=O)c3ccccc3C2=O)cc1	none
O=C(CSc1nc2[nH]ncc2c(=O)[nH]1)N1CCCCC1	none
Cc1cc(OCC(=O)O/N=C(\N)c2ccccc2)ccc1Cl	none
O=C(NCc1cccs1)c1nc(-c2cccs2)no1	Rad51 HR inh 41.3 (no result: Measles CPE, Yeast lifespan up, BB579 growth dn)
CC(=O)N1CCc2cc(S(=O)(=O)NCCCN3CCN(Cc4ccccc4)CC3)ccc21	none (no result: Rad51 HR inh)
CC1CCCCC1NS(=O)(=O)c1ccc(-n2cnnn2)cc1 (configuration not stated)	Yeast lifespan up 46.3
COC(=O)c1c(NC(=O)CN2CCN(c3ccccc3)CC2)c2c(C)cccc2n1C	Measles CPE 42
Cc1ccc(N2C(=O)c3cccc4cccc(c34)C2=O)cc1	none (no result: Measles CPE, Yeast lifespan up, BB579 growth dn)
Cc1ccc(S(=O)(=O)O/N=C2\CCCc3ccccc32)cc1	none
CCCCc1nnc(NC(=O)C(=O)OCC)s1	none (no result: Measles CPE, Yeast lifespan up, BB579 growth dn)
Cc1ccccc1COC(=O)c1nn(-c2ccccc2)nc1N	none (no result: Measles CPE, Yeast lifespan up, BB579 growth dn)
COc1cc(C)nc(Oc2ccc(OCCOc3ccccc3)nn2)n1	Efa HMGR inh 19 (no result: Measles CPE, Yeast lifespan up, BB579 growth dn)
O=C(Oc1cccc2c(O)cccc12)c1ccccc1	none
O=C(/C=C/c1ccccc1)Nc1ncn[nH]1	Yeast lifespan up 35.5
COc1ccc(C(=O)N2CCC(C(=O)Nc3ccccc3C)CC2)cc1OC	Efa HMGR inh 10 (no result: Measles CPE, Yeast lifespan up, BB579 growth dn)
COc1cc(S(=O)(=O)N2CCC(c3nc4ccccc4s3)CC2)ccc1S(=O)(=O)N1CC(C)CC(C)C1 (configuration not stated)	none (no result: Yeast lifespan up)
CCCCCCCCCCCC(=O)NC(C(=O)O)C(O)c1ccccc1 (configuration not stated)	Arbovirus inh 31.6 (no result: Measles CPE, Yeast lifespan up, BB579 growth dn)
CCC(C)C(=O)NCCc1ccc(S(N)(=O)=O)cc1 (configuration not stated)	none (no result: Rad51 HR inh)
CN(C(=O)Cn1cc(C(F)(F)F)ccc1=O)c1c(N)n(Cc2ccccc2)c(=O)[nH]c1=O	none (no result: Measles CPE, Arbovirus inh, Efa HMGR inh, Yeast lifespan up, BB579 growth dn)
CCN(C(=O)c1cc2ccccc2oc1=O)c1cccc(C)c1	none
Cc1ccccc1C(=O)NNC(=S)NC(=O)COc1ccccc1	BB579 growth dn 70
NNC(=O)c1cc(-c2ccc(N)cc2)nc2ccc(Br)cc12	none (no result: Measles CPE, Arbovirus inh, Efa HMGR inh, Yeast lifespan up, BB579 growth dn)
COc1ccc(CNC(=O)CCCc2ccccc2)cc1	Measles CPE 31 (no result: Rad51 HR inh)
CCOC(=O)/C(C#N)=C1/C=CN(C)C(C)=N1	Measles CPE 29
O=C(O)c1cccc2c1C(=O)N(Cc1ccncc1)C2	Measles CPE 72
COC(=O)C1=C(C)Nc2nnnn2C1c1cccnc1 (configuration not stated)	none (no result: Yeast lifespan up)
CC(C)Cc1nnc(NS(=O)(=O)c2ccc(Cl)cc2)s1	Yeast lifespan up 26
CC(C)C(c1nnnn1CC1CCCO1)N1CCN(Cc2ccc3c(c2)OCO3)CC1 (configuration not stated)	none
N#Cc1c(N)nc2c(c1-c1ccncc1)CCCCC2	none (no result: Yeast lifespan up)
O=C(c1cc2cc([N+](=O)[O-])ccc2oc1=O)N1CCN(C2CCCCC2)CC1	Efa HMGR inh 9.7 (no result: Measles CPE, Yeast lifespan up, BB579 growth dn)
Cc1cc(NCCCn2ccnc2)n2nc(-c3ccc(Cl)cc3)cc2n1	none (no result: Measles CPE, Yeast lifespan up, BB579 growth dn)
Cc1cc(C)nc(SCC(=O)c2cc3ccccc3oc2=O)n1	none
Cc1ccc(CN2CCN(C3CCCC3)C(CCO)C2)s1 (configuration not stated)	none (no result: Measles CPE, Yeast lifespan up, BB579 growth dn)
CCN(CC)C(=O)Nc1c(C)n(C)n(-c2ccccc2)c1=O	none (no result: Yeast lifespan up)
COc1cc(OC)cc(-c2nc3ccccc3c(=O)n2OC(=O)c2ccc(C)c(C)c2)c1	Yeast lifespan up 64
CCOC(=O)C(=O)Nc1nnc(SCc2ccc(F)cc2)s1	Yeast lifespan up 35

Bioassay records deposited in PubChem BioAssay by several laboratories.
